According to ChEMBL document CHEMBL1122788, “Quantitative relationships between alpha-adrenergic activity and binding affinity of alpha-adrenoceptor agonists and antagonists” (J Med Chem, 1984):

Experiments:
[1] = target: T1, Adrenergic receptor alpha-1 (Rattus norvegicus, UniProt P15823+P23944+P43140); test: Antagonist activity against phenylephrine-induced alpha1- adrenoceptor mediated vasoconstriction in pithed normotensive rats.; type: functional
T1 sequence (P15823 whole entry): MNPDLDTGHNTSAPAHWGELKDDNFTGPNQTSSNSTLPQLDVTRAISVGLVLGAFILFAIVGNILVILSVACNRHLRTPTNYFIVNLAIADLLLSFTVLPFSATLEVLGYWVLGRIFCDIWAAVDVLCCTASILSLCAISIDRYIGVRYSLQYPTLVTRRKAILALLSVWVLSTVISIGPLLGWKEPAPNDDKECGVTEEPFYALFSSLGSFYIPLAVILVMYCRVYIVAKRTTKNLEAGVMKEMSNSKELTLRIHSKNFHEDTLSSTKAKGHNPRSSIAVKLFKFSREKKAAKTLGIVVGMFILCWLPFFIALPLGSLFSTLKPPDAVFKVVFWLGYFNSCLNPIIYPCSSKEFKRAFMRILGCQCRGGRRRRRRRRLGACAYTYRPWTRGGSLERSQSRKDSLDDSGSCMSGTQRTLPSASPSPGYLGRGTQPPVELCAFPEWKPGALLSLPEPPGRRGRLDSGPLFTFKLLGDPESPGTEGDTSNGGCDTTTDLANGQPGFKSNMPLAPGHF
T1 sequence (P23944 whole entry): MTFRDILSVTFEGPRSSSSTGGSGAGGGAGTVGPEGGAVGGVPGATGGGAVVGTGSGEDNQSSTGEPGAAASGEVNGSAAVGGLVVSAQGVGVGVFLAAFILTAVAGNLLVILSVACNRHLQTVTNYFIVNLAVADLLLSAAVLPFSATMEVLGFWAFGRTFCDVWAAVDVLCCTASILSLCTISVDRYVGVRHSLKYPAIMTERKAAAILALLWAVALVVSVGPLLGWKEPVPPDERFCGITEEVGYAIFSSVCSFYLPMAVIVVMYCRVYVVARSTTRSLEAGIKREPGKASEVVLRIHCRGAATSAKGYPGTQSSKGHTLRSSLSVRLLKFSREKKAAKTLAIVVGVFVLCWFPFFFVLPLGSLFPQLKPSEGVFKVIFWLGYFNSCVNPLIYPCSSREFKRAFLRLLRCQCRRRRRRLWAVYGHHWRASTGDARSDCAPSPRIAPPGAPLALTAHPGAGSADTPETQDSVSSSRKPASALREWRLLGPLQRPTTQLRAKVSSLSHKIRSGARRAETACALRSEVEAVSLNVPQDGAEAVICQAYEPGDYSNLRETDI
T1 sequence (P43140 whole entry): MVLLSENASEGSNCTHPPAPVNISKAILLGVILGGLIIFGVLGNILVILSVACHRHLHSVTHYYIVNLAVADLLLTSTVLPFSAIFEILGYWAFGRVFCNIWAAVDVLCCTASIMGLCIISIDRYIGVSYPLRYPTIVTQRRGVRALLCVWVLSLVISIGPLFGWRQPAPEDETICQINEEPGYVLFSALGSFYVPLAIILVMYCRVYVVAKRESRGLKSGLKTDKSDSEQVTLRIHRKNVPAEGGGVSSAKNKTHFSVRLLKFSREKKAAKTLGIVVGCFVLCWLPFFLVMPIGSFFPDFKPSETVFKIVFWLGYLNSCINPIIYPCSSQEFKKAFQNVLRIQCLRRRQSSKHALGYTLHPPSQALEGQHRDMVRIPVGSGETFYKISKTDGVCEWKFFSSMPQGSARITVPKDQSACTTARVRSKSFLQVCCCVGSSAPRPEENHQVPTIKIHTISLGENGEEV

[2] = target: T1, Adrenergic receptor alpha-1; test: (§1) Inhibition of specific [3H]-prazosin binding (0.2 nM) to rat brain membranes alpha-1 adrenergic receptor; type: cell membranes, Membrane
Outline: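 Brain membranes were prepared from male Wistar rats (200–250 g, cerebellum removed) in ice-cold 50 mmol/L Tris-HCl, pH 7.7, with two 50000g spins, and used at 1 mg/mL protein (Lowry). […] Bound label was collected by vacuum filtration and counted. IC50 came from log probit analysis.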

[3] = target: T1, Adrenergic receptor alpha-1; test: In vivo antagonist activity against (-)-phenylephrine-induced alpha-1 adrenergic receptor mediated vasoconstriction in pithed normotensive rats.; type: functional, organism-based
[4] = target: T1, Adrenergic receptor alpha-1; test: as §1; type: cell membranes, Membrane; remark: listed apart in the source
Outline: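 Whole rat brain (minus cerebellum) from male Wistar rats (200–250 g), homogenized in ice-cold 50 mM Tris-HCl pH 7.7 and washed twice at 50000g. Bound ligand was collected by filtration and counted. IC50 was derived by log-probit analysis.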

`C=CCN1Cc2ccccc2-c2ccccc2C1` [AZAPETINE] showed a pA2 [1] of 6.09 and an IC50 [2] of 205 nM.
`CN1C[C@H](C(=O)N[C@]2(C)O[C@@]3(O)[C@@H]4CCCN4C(=O)[C@H](Cc4ccccc4)N3C2=O)C[C@@H]2c3cccc4[nH]cc(c34)C[C@H]21` [DIHYDROERGOTAMINE] gave a pA2 [3] of 6.68 and an IC50 [4] of 27 nM.
